From publication PMC10351452 (Autophagy, 2023)

Tests used:
[1] = test system: PANC1 cells; experiment: Cell viability; assay type: cell-based, human; conditions: CQ 10 µM, day 4; stated as similar to compound 189
[2] = test system: NCI-H460 human lung cancer cells; experiment: Cell viability; assay type: cell-based; conditions: CQ 10 µM, 4 days
[3] = test system: NCI-H1299 cells; experiment: Cell viability; assay type: cell-based, human; conditions: CQ, 4 days
Method in brief: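 HEC-1A (DMEM/F12) and NCI-H1299 (RPMI) cells, media with 10% FBS, plated at 2000 cells/well and treated next day with test compound 10 µM. CQ 10 µM was used in HEC-1 cells. CellTiter-Glo luminescence read after 4 days and expressed as growth relative to DMSO. Mean ± SD; n = 11 for HEC-1A, n = 6 for NCI-H1299. One-way ANOVA with Tukey.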

[4] = test system: autophagosomes and autolysosomes in RFP-GFP-LC3B PANC1 cells; experiment: Autophagy flux assay in RFP-GFP-LC3B PANC1 stable cells; assay type: cell-based, human; conditions: RFP-GFP-LC3B PANC1, CQ 10 µM, 24 h
Method in brief: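 PANC1 cells transfected with an RFP-GFP-LC3B vector and kept two weeks under puromycin to give a stable polyclonal line. Plated on coverslips at 3X105 cells/well and treated next day, with CQ 10 µM as a comparator. After 24 h: DAPI stain, 4% paraformaldehyde fixation, confocal imaging. Autophagosomes RFP+GFP+; autolysosomes counted as red minus green dots per cell. Normalised to DMSO, mean ± SD, n = 3 biological repeats, two-way ANOVA/Sidak.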

[5] = test system: BCL2L1(BCL-XL)-BAX interaction; experiment: PCA lysate mixing protocol BCL2L1-L1 + BAX-L2; assay type: biochemical; conditions: 1 µM ABT-737 incubated with BCL2L1-L1 lysate 1 h prior to BAX-L2 lysate

Compound	reduction of growth of PANC1 cells [1]	effect on growth of NCI-H460 cells [2]	response of NCI-H1299 cells (viability) [3]	number of autophagosomes and autolysosomes per cell [4]	luminescence in BCL2L1-L1/BAX-L2 PCA [5]
CCN(CC)CCCC(C)Nc1ccnc2cc(Cl)ccc12 (centres unmarked) [CQ, chloroquine]	> 50%	no effect	did not respond	shift toward increased number of autophagosomes at the expense of autolysosomes	–
CN(C)CC[C@H](CSc1ccccc1)Nc1ccc(S(=O)(=O)NC(=O)c2ccc(N3CCN(Cc4ccccc4-c4ccc(Cl)cc4)CC3)cc2)cc1[N+](=O)[O-] [ABT-737]	–	–	–	–	significant decrease in luminescence
